Bioassay records (PubChem BioAssay)
Compounds with a hit are over-represented: about 9.6% of the library has one in this group of screens.
TNAP inh hiacc = TNAP (human) inhibition, high acceptor | purified TNAP, CDP-star luminescence, 1 M DEA | inhibition, % at 20 µM | 200,000 compounds, 0.03% hits;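 active = over 50% inhibition of tissue-nonspecific alkaline phosphatase at 20 µM in the single-dose screen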;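 also: plate controls were DMSO wells for no effect and EDTA-quenched wells as full inhibition for full effect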
Target sequence (P05186 whole entry, looked up): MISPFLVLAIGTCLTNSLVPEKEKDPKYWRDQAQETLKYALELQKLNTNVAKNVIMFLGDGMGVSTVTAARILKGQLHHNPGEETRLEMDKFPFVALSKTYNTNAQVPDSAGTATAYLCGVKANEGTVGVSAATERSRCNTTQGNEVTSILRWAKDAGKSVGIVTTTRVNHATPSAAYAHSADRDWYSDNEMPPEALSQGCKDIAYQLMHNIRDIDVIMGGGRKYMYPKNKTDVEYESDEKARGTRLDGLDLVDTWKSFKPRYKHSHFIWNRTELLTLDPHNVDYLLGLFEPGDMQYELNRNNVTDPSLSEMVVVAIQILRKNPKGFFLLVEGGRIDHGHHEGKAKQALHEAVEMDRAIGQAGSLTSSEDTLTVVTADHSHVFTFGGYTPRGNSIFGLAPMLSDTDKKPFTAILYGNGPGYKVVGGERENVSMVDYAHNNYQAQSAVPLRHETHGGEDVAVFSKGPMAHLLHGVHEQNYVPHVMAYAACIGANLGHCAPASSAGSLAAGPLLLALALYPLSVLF
TNAP inh no acc = blocks human TNAP activity with no phosphate acceptor present; AID 1012; inhibition, % at 20 µM; purified TNAP, CDP-star luminescence, 30 min; P05186; 200,000 compounds, 0.26% hits;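 active = tissue-nonspecific alkaline phosphatase inhibition above about 50% at 20 µM in the single-dose screen, limit read from the data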;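 also: 0% = DMSO negative control and 100% = EDTA positive control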
HCT116 PTEN-null = PTEN-deleted cell growth suppression. HCT116 PTEN-null viability, CellTiter-Glo, 60 h; hits give low values. viability, % at 10 µM. 140,000 compounds, 1.2% hits. AID 827;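 active = viability at or below a set limit, 4 SD under the median of all tested compounds, cut at about 3.7% in these data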;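 also: PTEN knockout HCT116 line with beta catenin targeted HCT116 as companion control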
bCat KO growth = beta-catenin-lacking colon tumor cell growth suppression; HCT116 beta-catenin knockout viability, CellTiter-Glo, 60 h; hits give low values; viability, % at 10 µM; 140,000 compounds, 1.5% hits; AID 818;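 active = viability at or under a set limit, the compound median less 4 SD, cut at about 6% in these data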;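 also: 0% = Hyamine 1622 control at 20 µM and 100% = untreated cell control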
L major viab = inhibitors of Leishmania major promastigote growth; Leishmania major promastigotes, resazurin fluorescence viability; inhibition, % at 10 µM; 200,000 compounds, 9% hits; in the data active = inhibition above about 50%;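 also: promastigotes grown with compound for 44 hours at 28 °C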
TNAP act hi DEA = increases human TNAP activity under high phosphate acceptor concentration | P05186 | purified TNAP, CDP-star luminescence, 1 M DEA, 30 min; hits give high values; 0 = EDTA background, 1 = DMSO-only activity | activation factor at 20 µM | 200,000 tested, under 10 active;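 active = activation factor at least 2 at 20 µM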
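system = human TNAP | amount = enzyme diluted 1/800 final | reagent = 100 µM CDP-star substrate | signal = luminescent substrate turnover signal | dosing = one dose, 20 µM | benchmarks = EDTA negative control, DMSO positive control | measure = activation factor | timing = 30 min reaction, room temperature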
The depositor's hits bear a star; . = not tested or not shown.

SMILES | TNAP inh hiacc | TNAP inh no acc | HCT116 PTEN-null | bCat KO growth | L major viab | TNAP act hi DEA
COc1ccc(S(=O)(=O)c2cnc3ccc(OC)cc3c2N2CCC3(CC2)OCCO3)cc1 | -3 | 6 | 71 | 77 | 5 | 1
COc1cc(CNCc2cccnc2)ccc1OCC(=O)NC1CCCCC1 | 0 | -1 | . | . | 86* | 1
CC1(C)CC(=O)C2=C(C1)NC1=C(C(=O)c3ccccc31)C2c1ccccc1 (centres undefined) | 18 | 5 | 54 | 67 | 89* | 0.8
CC(C)(C)c1ccc(NC(=O)Nc2ccc(F)cc2)cc1 | -6 | -12 | . | . | -4 | 1.1
CC(NC(=O)C12CC3CC(CC(C3)C1)C2)C(=O)N/N=C/C1=C(N2CCOCC2)C(=C\c2cccc([N+](=O)[O-])c2)/CC1 (centres undefined) | 0 | 0 | 87 | 74 | 98* | 1
CCN(CC)c1ccc(/C=N/NC(=O)c2ccco2)cc1 | -5 | -9 | 24 | 19 | 50* | 1
Cc1cccc(OCCCCNCc2ccccc2)c1 | -6 | -7 | . | . | 89* | 1.1
COc1ccc(C2N(S(=O)(=O)c3ccc(C)cc3)CCN2S(=O)(=O)c2ccc(C)cc2)cc1 | -2 | -6 | 93 | 91 | 66* | 1
O=C(CN1CCNCC1)NCCSc1ccc(Cl)cc1 | 0 | -6 | . | . | 88* | 1
CCOC(=O)c1c(C)nc2c(c1-c1ccc(Cl)cc1)C(=O)CC(C)(C)C2 | -2 | -1 | 82 | 80 | 0 | 1
CCN(CC)CCn1c(=S)[nH]c2cc(C(=O)N3CC=C(c4ccccc4)CC3)ccc2c1=O | -2 | -4 | . | . | 20 | 1
COc1ccccc1C(=O)NCC(=O)N/N=C/c1cccc(Cl)c1 | -4 | 1 | . | . | 18 | 1
CC(=O)N1CCC(=NNC(=O)c2cccs2)CC1 | -4 | -5 | 101 | 102 | -10 | 1
Cc1ccc(-c2nnn(CC(=O)N(CC3CCCO3)C(C(=O)NC3CCCC3)c3ccc(O)cc3)n2)o1 (centres undefined) | -6 | -12 | . | . | -12 | 1.1
CC1(c2ccccc2)CC(C)(C)N2C(=O)C3(C(C#N)=C(N)Oc4cc(O)ccc43)c3cccc1c32 (centres undefined) | -1 | -13 | 1.5* | 1.4* | 12 | 1
Cc1ccc(NC(=O)NCC2CCN(Cc3cccc(Cl)c3)CC2)cc1Cl | -19 | -47 | . | . | 87* | 1.2
COc1ccc(/C=C/C(=O)NC(=S)NNC(=O)c2cccnc2)cc1OC | 4 | -167 | 93 | 92 | 48 | 1
Cc1cccc(-n2cnc(C(=O)N/N=C\c3ccc(Br)cc3)c2)n1 | -6 | -53 | 30 | 49 | 99* | 1.1
O=C(CN1CCCc2ccccc21)Nc1ccc(F)cc1[N+](=O)[O-] | -4 | -2 | . | . | -3 | 1
O=C(CCCSc1nnc(Nc2ccccc2F)s1)N1CCOCC1 | -4 | 15 | . | . | 2 | 1
COc1cc(C(=O)O/N=C(\N)c2ccc([N+](=O)[O-])cc2)cc(OC)c1OC | -3 | -6 | 69 | 89 | 56* | 1
CC1CCCN(c2ccc([N+](=O)[O-])s2)C1 (centres undefined) | 30 | 22 | . | . | -7 | 0.7
CCOC(=O)c1ccc(OS(=O)(=O)c2ccccc2)c(OC)c1 | 3 | -13 | 98 | 79 | 92* | 1
Cc1ccccc1-n1c(SCC(=O)N2CCN(c3ccccc3)CC2)nnc1-c1ccncc1 | -3 | 3 | 97 | 90 | 62* | 1
COc1cccc(NC(=S)N(CCCN2CCOCC2)Cc2cn(C)c3ccccc23)c1 | -2 | 5 | 74 | 77 | 35 | 1
SMILES | TNAP inh hiacc | TNAP inh no acc | HCT116 PTEN-null | bCat KO growth | L major viab | TNAP act hi DEA
CCN(CC)S(=O)(=O)c1cc(NC(=O)C(C)Nc2ccccc2N2CCOCC2)ccc1C (centres undefined) | -3 | -16 | . | . | 71* | 1
COC(=O)C1=CN(Cc2ccc(OC)cc2)C=C(C(=O)OC)C1c1cccs1 | -8 | -16 | . | . | 100* | 1.1
COc1ccccc1NS(=O)(=O)c1cc(NC(=O)CNC(=O)c2ccccc2)ccc1C | 4 | 2 | 104 | 100 | 64* | 1
Cc1ccc(C(=O)COC(=O)CCc2ccc(S(=O)(=O)N3CCCCC3)cc2)cc1 | -3 | -11 | 97 | 95 | -8 | 1
C/C=C/c1ccc(OCCCNC2CCCC2)c(OC)c1 | -5 | -6 | 63 | 65 | 100* | 1
COc1ccc(/C=N/NC(=O)c2nc(-c3ccccc3)cc(-c3ccccc3)n2)cc1 | -6 | -6 | 45 | 60 | 46 | 1.1
Cc1ccc(NC(=O)c2c(C)nn(-c3ccccc3)c2Cl)cc1 | 0 | -3 | 97 | 98 | 2 | 1
COC(=O)c1cccn(CC(=O)c2ccc(Cl)cc2Cl)c1=O | 1 | -4 | . | . | -1 | 1
Clc1nc(Cl)nc(N(c2ccccc2)c2ccccc2)n1 | -5 | -11 | 96 | 91 | -7 | 1.1
CCN(CC)S(=O)(=O)c1ccc(N=Cc2c(C)c(C#N)c(=O)n(C)c2O)cc1 | 1 | -1 | 95 | 88 | -5 | 1
S=C(c1cn(CCOc2ccccc2)c2ccccc12)N1CCCC1 | 2 | -4 | 48 | 38 | 98* | 1
CC(=O)c1cccc(NC(=O)C(CC(C)C)NC(=O)C2CCCCC2)c1 (centres undefined) | -5 | -6 | . | . | 22 | 1
O=[N+]([O-])c1nn(-c2ccc3c(c2)OCCO3)n(O)c1=NCc1ccc(F)cc1Cl | 2 | 0 | . | . | 85* | 1
COC(=O)c1ccc2c(=O)n(Cc3ccc(C(=O)NCCCN4CCC(C)CC4)cc3)c(=S)[nH]c2c1 | 0 | -6 | . | . | 25 | 1
CCc1nnc2n1N=C(c1ccc(-c3cc(Cl)ccc3Cl)o1)CS2 | -2 | -5 | 1.7* | 1.4* | 9 | 1
Cc1ccc(C(=O)COC(=O)c2ccccc2NC(=O)c2ccccc2)cc1[N+](=O)[O-] | -2 | -11 | 92 | 89 | 45 | 1
Cc1ccc(-c2cc(C(F)F)n3ncc(C(=O)N4CCN(c5ccccn5)CC4)c3n2)cc1 | 3 | -3 | 61 | 54 | 100* | 1
CCOCCCn1c(SCC(=O)Nc2cc(C(C)(C)C)nn2-c2ccccc2)nc2ccccc2c1=O | -1 | -10 | 63 | 56 | 72* | 1
CCC(C)(C)C1CCC(=NNC(=O)c2ccoc2C)CC1 (centres undefined) | -7 | -5 | 99 | 100 | -4 | 1.1
COc1ccc(CC(=O)Nc2ccc3c(C)cc(=O)oc3c2)cc1OC | 0 | -10 | 98 | 88 | 64* | 1
CCN1CCN(c2ccc(NC(=O)CCc3c(C)nc4c(-c5ccccc5)c(C)nn4c3C)cc2)CC1 | -6 | -20 | 1.9* | 0.9* | 100* | 1.1
CC(=O)c1ccc(S(=O)c2ccccc2)cc1 (centres undefined) | -1 | -10 | 88 | 99 | -4 | 1
CCCCOc1ccc(CSc2nnc(C)n2N)cc1[N+](=O)[O-] | -11 | -8 | . | . | -4 | 1.1
O=C(C1CC1)N1CCN(S(=O)(=O)c2ccc3c(c2)OCCO3)CC1 | -6 | -3 | . | . | -10 | 1.1
CCOC(=O)c1c(C)[nH]c(C(=O)NCc2ccco2)c1C | -4 | -12 | . | . | -2 | 1
C=CCOC(=O)C(C#N)c1nc2ccccc2nc1N1CCN(c2ccccc2OCC)CC1 (centres undefined) | 2 | -3 | 73 | 82 | 10 | 1
